pIC50: −log10 of the molar value. Activity calls are given as the source filed them. No cut-off for these calls is given here.
What was measured:
MDA-MB-231 [1] = experiment: Cytotoxicity against human MDA-MB-231 cells assessed as decrease in cell proliferation after 72 hrs by MTT assay; format: functional, cell-based
B9 = experiment: Cytotoxicity against mouse B9 cells assessed as decrease in cell proliferation at 50 uM after 72 hrs by MTT assay; format: functional, cell-based
MDA-MB-231 [2] = experiment: Cytotoxicity against human MDA-MB-231 cells transfected with STAT3C assessed as decrease in cell proliferation after 72 hrs by MTT assay; format: functional, cell-based
CD4-positive T cell [3] = experiment: Induction of polarization of C57BL/6 mouse spleen naive CD4+ lymphocytes into Th17 lymphocytes assessed as decrease in ROR-gamma-t transcription at 50 uM; format: functional, tissue-based
CD4-positive T cell [4] = experiment: Induction of polarization of C57BL/6 mouse spleen naive CD4+ lymphocytes into Th17 lymphocytes assessed as decrease in FoxP3 transcription at 50 uM; format: functional, tissue-based
CD4-positive T cell [5] = experiment: Induction of polarization of C57BL/6 mouse spleen naive CD4+ lymphocytes into Treg lymphocytes assessed as decrease in ROR-gamma-t transcription at 50 uM; format: functional, tissue-based
CD4-positive T cell [6] = experiment: Induction of polarization of C57BL/6 mouse spleen naive CD4+ lymphocytes into Treg lymphocytes assessed as decrease in FoxP3 transcription at 50 uM; format: functional, tissue-based
CD4-positive T cell [7] = experiment: Induction of polarization of C57BL/6 mouse spleen naive CD4+ lymphocytes into Th1 lymphocytes assessed as decrease in Tbet transcription; format: functional, tissue-based
PBL = experiment: Induction IFN-gamma production in human PBL cells co-cultured with HT29 cells at 50 uM after 24 hrs by ELISA; format: functional, cell-based
[8] = biological target: T1, Signal transducer and activator of transcription 3 (Homo sapiens, UniProt P40763); experiment: Displacement of fluorescent peptide 5-FAM-G(pTyr)LPQTV-CONH2 from GST-tagged full-length human STAT3 preincubated for 60 mins followed by fluorescent peptide addition measured after 30 mins by fluorescence polarization assay
T1 sequence (P40763 whole entry): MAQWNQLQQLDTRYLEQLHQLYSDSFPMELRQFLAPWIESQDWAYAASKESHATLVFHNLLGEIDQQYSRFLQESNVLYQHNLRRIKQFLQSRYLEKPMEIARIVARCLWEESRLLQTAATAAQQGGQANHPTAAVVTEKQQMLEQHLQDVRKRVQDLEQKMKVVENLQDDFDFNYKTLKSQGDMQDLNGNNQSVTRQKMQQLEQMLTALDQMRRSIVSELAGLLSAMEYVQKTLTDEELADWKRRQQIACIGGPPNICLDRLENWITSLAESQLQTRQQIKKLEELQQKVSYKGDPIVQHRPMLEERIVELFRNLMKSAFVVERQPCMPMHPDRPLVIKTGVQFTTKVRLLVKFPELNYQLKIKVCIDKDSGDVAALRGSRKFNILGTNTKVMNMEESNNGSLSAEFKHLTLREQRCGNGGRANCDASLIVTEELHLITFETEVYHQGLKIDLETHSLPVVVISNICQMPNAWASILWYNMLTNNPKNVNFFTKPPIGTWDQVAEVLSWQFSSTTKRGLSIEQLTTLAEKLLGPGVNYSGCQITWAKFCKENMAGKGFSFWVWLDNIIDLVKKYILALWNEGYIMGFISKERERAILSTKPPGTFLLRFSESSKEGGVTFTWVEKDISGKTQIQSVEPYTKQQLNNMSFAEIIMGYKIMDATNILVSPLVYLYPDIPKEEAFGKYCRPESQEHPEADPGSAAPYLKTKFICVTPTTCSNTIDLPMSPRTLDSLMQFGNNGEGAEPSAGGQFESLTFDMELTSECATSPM
Outline: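 Full-length GST-STAT3 (100 nM) preincubated 60 min at room temperature with compound at various concentrations or vehicle, in 50 mM NaCl, 10 mM Hepes pH 7.5, 1 mM EDTA, 0.01% Triton X-100, 2 mM DTT. Labelled peptide then added to 10 nM final, 30 min room temperature. FP read with excitation 480, emission 535 (P and S pol).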

[9] = biological target: T2, Signal transducer and activator of transcription 1-alpha/beta (Homo sapiens) (UniProt P42224); experiment: Displacement of fluorescent peptide 5-FAM-G(pTyr)YIKTE- CONH2 from GST-tagged human STAT1b preincubated for 60 mins followed by fluorescent peptide addition measured after 30 mins by fluorescence polarization assay
T2 sequence (whole entry): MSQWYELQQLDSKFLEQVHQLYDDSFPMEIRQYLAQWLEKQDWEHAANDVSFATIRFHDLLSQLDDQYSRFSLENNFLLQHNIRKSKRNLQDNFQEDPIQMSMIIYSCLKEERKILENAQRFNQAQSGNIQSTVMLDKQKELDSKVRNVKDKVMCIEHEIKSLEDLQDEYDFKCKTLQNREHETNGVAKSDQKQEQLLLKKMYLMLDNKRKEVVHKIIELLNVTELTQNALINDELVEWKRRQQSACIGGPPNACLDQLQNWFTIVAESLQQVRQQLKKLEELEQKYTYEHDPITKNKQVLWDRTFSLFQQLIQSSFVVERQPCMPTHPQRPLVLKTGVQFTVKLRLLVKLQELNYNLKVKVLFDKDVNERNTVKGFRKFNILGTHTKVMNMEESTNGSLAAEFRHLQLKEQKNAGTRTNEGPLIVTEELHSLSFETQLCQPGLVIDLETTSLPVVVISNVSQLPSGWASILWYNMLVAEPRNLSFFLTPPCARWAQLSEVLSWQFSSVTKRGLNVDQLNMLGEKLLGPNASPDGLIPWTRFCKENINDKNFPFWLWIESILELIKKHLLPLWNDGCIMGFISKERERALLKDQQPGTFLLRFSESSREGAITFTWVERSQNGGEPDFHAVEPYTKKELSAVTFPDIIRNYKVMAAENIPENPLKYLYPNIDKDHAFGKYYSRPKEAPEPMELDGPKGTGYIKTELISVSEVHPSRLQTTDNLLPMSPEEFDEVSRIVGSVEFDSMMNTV
Outline: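 GST-tagged human STAT1b preincubated 60 min at room temperature with compound at various concentrations or vehicle in 50 mM NaCl, 10 mM Hepes pH 7.5, 1 mM EDTA, 0.01% Triton X-100, 2 mM DTT. Labelled peptide added to 10 nM final, 30 min room temperature. Fluorescence polarization read with excitation 480, emission 535.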

[10] = biological target: T1, Signal transducer and activator of transcription 3; experiment: Inhibition of STAT3 (unknown origin) expressed in Oncostatin M induced human HeLa cells at 50 uM incubated for 1 hr by luciferase reporter gene assay; format: cell-based
[11] = biological target: T2, Signal transducer and activator of transcription 1-alpha/beta (Homo sapiens); experiment: Inhibition of STAT1 (unknown origin) expressed in IFN-gamma induced human HeLa cells at 50 uM incubated for 1 hr by luciferase reporter gene assay; format: cell-based
[12] = biological target: T1, Signal transducer and activator of transcription 3; experiment: Inhibition of STAT3 (unknown origin) expressed in Oncostatin M induced human HeLa cells incubated for 1 hr by luciferase reporter gene assay
[13] = biological target: T1, Signal transducer and activator of transcription 3; settings: HeLa, 100 uM
[14] = biological target: T1, Signal transducer and activator of transcription 3; settings: HeLa, 100 uM; remark: listed apart in the source
HeLa = experiment: Cytotoxicity against human HeLa cells at 50 uM; format: cell-based

Activity [8] | Activity [9] | inhibition [10] | inhibition [11] [%] | pIC50 [12] | inhibition [13] | inhibition [14] | Structure (SMILES) | Activity (MDA-MB-231 [1]) | Activity (B9) | Activity (MDA-MB-231 [2]) | Activity (CD4-positive T cell [3]) | Activity (CD4-positive T cell [4]) | Activity (CD4-positive T cell [5]) | Activity (CD4-positive T cell [6]) | Activity (CD4-positive T cell [7]) | Activity (PBL) | Activity (HeLa)
Active | inactive | 70.2% | 15.7 | 4.59 | Active | Active | COc1cc(CNc2nn[nH]n2)cc(Cl)c1OCc1ccc([N+](=O)[O-])cc1 | Dose-dependent effect | Dose-dependent effect | inactive | Active | Active | Active | Active | inactive | Active | 
 |  | Active |  |  |  |  | CCOc1cc(/C=C(\C#N)C(=O)NC2CCCCC2C)ccc1OCC(=O)O (stereo not drawn) |  |  |  |  |  |  |  |  |  | Toxic

Reference: ChEMBL document CHEMBL3627693, “Novel aminotetrazole derivatives as selective STAT3 non-peptide inhibitors” (Eur J Med Chem, 2015)
